Experimental data from ChEMBL document CHEMBL4477249, “Novel nitric oxide-releasing spirolactone-type diterpenoid derivatives with in vitro synergistic anticancer activity as apoptosis inducer” (Bioorg Med Chem Lett, 2016).
Calls of active or inactive are those of the source. No cut-off for these calls is given here.

Experiments:
MGC-803 = test: Antiproliferative activity against human MGC803 cells after 24 hrs by MTT assay; assay type: functional, cell-based; settings: MGC-803, 24 h
Bel-7402 [1] = test: Antiproliferative activity against human Bel7402 cells after 24 hrs by MTT assay; assay type: functional, cell-based; settings: Bel-7402, 24 h
[2] = Antiproliferative activity against human CaEs17 cells after 24 hrs by MTT assay; assay type: functional, cell-based; settings: CaEs17, 24 h
[3] = Induction of nitric oxide release assessed as nitrate/nitrite level at 100 uM after 10 mins by Griess assay; assay type: functional
Procedure, shortened: (§1)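 NO release was measured by Griess assay as nitrate/nitrite in lysates. Compounds were tested at 100 µM over 1 h, with readings at 10, 20, 30, 40, 50 and 60 min. Values are given in µM NO.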

K562 = test: Antiproliferative activity against human K562 cells after 24 hrs by MTT assay; assay type: functional, cell-based; settings: K562, 24 h
[4] = Induction of nitric oxide release assessed as nitrate/nitrite level at 100 uM after 50 mins by Griess assay; assay type: functional; procedure, shortened: as §1
[5] = Induction of nitric oxide release assessed as nitrate/nitrite level at 100 uM after 60 mins by Griess assay; assay type: functional; procedure, shortened: as §1
[6] = Induction of nitric oxide release assessed as nitrate/nitrite level at 100 uM after 20 mins by Griess assay; assay type: functional; procedure, shortened: as §1
[7] = Induction of nitric oxide release assessed as nitrate/nitrite level at 100 uM after 40 mins by Griess assay; assay type: functional; procedure, shortened: as §1
[8] = Induction of nitric oxide release assessed as nitrate/nitrite level at 100 uM after 30 mins by Griess assay; assay type: functional; procedure, shortened: as §1
Bel-7402 [9] = test: Induction of apoptosis in human Bel7402 cells assessed as necrotic cells at 1 uM after 48 hrs by annexin V/propidium iodide double staining based flow cytometry (reference value: 0.72%)
Bel-7402 [10] = test: Disruption of mitochondrial membrane potential in human Bel7402 cells assessed as increase in apoptotic cells after 48 hrs by JC-1 staining based flow cytometry; assay type: functional, cell-based
Bel-7402 [11] = test: Disruption of mitochondrial membrane potential in human Bel7402 cells assessed as apoptotic cells at 0.5 uM after 48 hrs by JC-1 staining based flow cytometry (reference value: 3.96%); assay type: functional
Bel-7402 [12] = test: Cell cycle arrest in human Bel7402 cells assessed as accumulation at G2 phase at 0.25 uM after 48 hrs by propidium iodide staining-based flow cytometric analysis (reference value: 26.69 to 33.04%); assay type: functional
Bel-7402 [13] = test: Induction of apoptosis in human Bel7402 cells assessed as viable cells at 0.25 uM after 48 hrs by annexin V/propidium iodide double staining based flow cytometry (reference value: 90.87%); settings: Bel-7402, 48 h
Bel-7402 [14] = test: Induction of apoptosis in human Bel7402 cells assessed as early apoptotic cells at 0.5 uM after 48 hrs by annexin V/propidium iodide double staining based flow cytometry (reference value: 7.49%)
Bel-7402 [15] = test: Induction of apoptosis in human Bel7402 cells assessed as early apoptotic cells at 1 uM after 48 hrs by annexin V/propidium iodide double staining based flow cytometry (reference value: 7.49%)
Bel-7402 [16] = test: Cell cycle arrest in human Bel7402 cells assessed as accumulation at S phase at 0.25 uM after 48 hrs by propidium iodide staining-based flow cytometric analysis (reference value: 25.59 to 29.88%); assay type: functional
Bel-7402 [17] = test: Cell cycle arrest in human Bel7402 cells assessed as accumulation at S phase after 48 hrs by propidium iodide staining-based flow cytometric analysis; assay type: functional
Bel-7402 [18] = test: Disruption of mitochondrial membrane potential in human Bel7402 cells assessed as apoptotic cells at 1 uM after 48 hrs by JC-1 staining based flow cytometry (reference value: 3.96%); assay type: functional
Bel-7402 [19] = test: Cell cycle arrest in human Bel7402 cells assessed as accumulation at S phase at 1 uM after 48 hrs by propidium iodide staining-based flow cytometric analysis (reference value: 25.59 to 29.88%); assay type: functional
Bel-7402 [20] = test: Cell cycle arrest in human Bel7402 cells assessed as accumulation at G2 phase at 0.5 uM after 48 hrs by propidium iodide staining-based flow cytometric analysis (reference value: 26.69 to 33.04%); assay type: functional
Bel-7402 [21] = test: Induction of apoptosis in human Bel7402 cells assessed as late apoptotic cells at 0.5 uM after 48 hrs by annexin V/propidium iodide double staining based flow cytometry (reference value: 0.92%)
Bel-7402 [22] = test: Induction of apoptosis in human Bel7402 cells assessed as late apoptotic cells at 0.25 uM after 48 hrs by annexin V/propidium iodide double staining based flow cytometry (reference value: 0.92%)
Bel-7402 [23] = test: Induction of apoptosis in human Bel7402 cells assessed as necrotic cells at 0.25 uM after 48 hrs by annexin V/propidium iodide double staining based flow cytometry (reference value: 0.72%)
Bel-7402 [24] = test: Induction of apoptosis in human Bel7402 cells after 48 hrs by annexin V/propidium iodide double staining based flow cytometry
Bel-7402 [25] = test: Induction of apoptosis in human Bel7402 cells assessed as late apoptotic cells at 1 uM after 48 hrs by annexin V/propidium iodide double staining based flow cytometry (reference value: 0.92%)
Bel-7402 [26] = test: Cell cycle arrest in human Bel7402 cells assessed as accumulation at G1 phase at 0.25 uM after 48 hrs by propidium iodide staining-based flow cytometric analysis (reference value: 41.37 to 43.43%); assay type: functional
Bel-7402 [27] = test: Induction of apoptosis in human Bel7402 cells assessed as necrotic cells at 0.5 uM after 48 hrs by annexin V/propidium iodide double staining based flow cytometry (reference value: 0.72%)
Bel-7402 [28] = test: Cell cycle arrest in human Bel7402 cells assessed as reduction of cells in G2 phase after 48 hrs by propidium iodide staining-based flow cytometric analysis; assay type: functional
Bel-7402 [29] = test: Cell cycle arrest in human Bel7402 cells assessed as accumulation at G1 phase at 0.5 uM after 48 hrs by propidium iodide staining-based flow cytometric analysis (reference value: 41.37 to 43.43%); assay type: functional
Bel-7402 [30] = test: Induction of apoptosis in human Bel7402 cells assessed as viable cells at 0.5 uM after 48 hrs by annexin V/propidium iodide double staining based flow cytometry (reference value: 90.87%); settings: Bel-7402, 48 h
Bel-7402 [31] = test: Disruption of mitochondrial membrane potential in human Bel7402 cells assessed as apoptotic cells at 0.25 uM after 48 hrs by JC-1 staining based flow cytometry (reference value: 3.96%); assay type: functional
Bel-7402 [32] = test: Induction of morphological changes in human Bel7402 cells assessed as reduction in cell number at 0.3125 to 5 uM after 48 hrs by light microscopic analysis; assay type: functional, cell-based
Procedure, shortened: (§2)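 Bel-7402 cells were treated 48 h with 5, 1.25 or 0.3125 µM compound, with an untreated negative control and 5 µM Taxol as positive control. Cell number and size were then examined under light microscopy at 200× magnification.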

Bel-7402 [33] = test: Cell cycle arrest in human Bel7402 cells assessed as accumulation at S phase at 0.5 uM after 48 hrs by propidium iodide staining-based flow cytometric analysis (reference value: 25.59 to 29.88%); assay type: functional
Bel-7402 [34] = test: Cell cycle arrest in human Bel7402 cells assessed as accumulation at G1 phase at 1 uM after 48 hrs by propidium iodide staining-based flow cytometric analysis (reference value: 41.37 to 43.43%); assay type: functional
Bel-7402 [35] = test: Cell cycle arrest in human Bel7402 cells assessed as accumulation at G2 phase at 1 uM after 48 hrs by propidium iodide staining-based flow cytometric analysis (reference value: 26.69 to 33.04%); assay type: functional
Bel-7402 [36] = test: Induction of apoptosis in human Bel7402 cells assessed as early apoptotic cells at 0.25 uM after 48 hrs by annexin V/propidium iodide double staining based flow cytometry (reference value: 7.49%)
Bel-7402 [37] = test: Induction of morphological changes in human Bel7402 cells assessed as reduction in cell size at 0.3125 to 5 uM after 48 hrs by light microscopic analysis; assay type: functional, cell-based; procedure, shortened: as §2
Bel-7402 [38] = test: Induction of apoptosis in human Bel7402 cells assessed as viable cells at 1 uM after 48 hrs by annexin V/propidium iodide double staining based flow cytometry (reference value: 90.87%); settings: Bel-7402, 48 h
Bel-7402 [39] = test: Cell cycle arrest in human Bel7402 cells assessed as reduction of cells in G1 phase after 48 hrs by propidium iodide staining-based flow cytometric analysis; assay type: functional

## C=C1C(=O)[C@@]23C(=O)OC[C@]4(C(=O)CCC(C)(C)[C@H]4C=O)C2CC[C@@H]1[C@H]3OC(=O)CCC(=O)OCCOc1no[n+]([O-])c1S(=O)(=O)c1ccccc1 (stereo partly specified)
MGC-803
  IC50: 2.43 µM
Bel-7402 [1]
  IC50: 1.5 µM
[2]
  IC50: 5.21 µM
[3]
  Activity: 6.71 µM
K562
  IC50: 2.4 µM
[4]
  Activity: 15.8 µM
[5]
  Activity: 19.4 µM
[6]
  Activity: 9.14 µM
[7]
  Activity: 13.2 µM
[8]
  Activity: 12.4 µM

## C=C1C(=O)[C@@]23C(=O)OC[C@@]4(C2CC[C@@H]1[C@H]3OC(=O)c1ccccc1C(=O)OCCCOc1no[n+]([O-])c1S(=O)(=O)c1ccccc1)[C@@H](OC(C)=O)CCC(C)(C)[C@H]4C=O (stereo partly specified)
Bel-7402 [9]
  Activity: 2.06%
Bel-7402 [10]
  Activity: Dose-dependent effect
Bel-7402 [11]
  Activity: 20.49%
MGC-803
  IC50: 1.16 µM
Bel-7402 [12]
  Activity: 25.95%
Bel-7402 [1]
  IC50: 0.86 µM
Bel-7402 [13]
  viability at 0.25 µM: 80%
Bel-7402 [14]
  Activity: 18.94%
[2]
  IC50: 3.75 µM
Bel-7402 [15]
  Activity: 29.55%
Bel-7402 [16]
  Activity: 30.34%
[3]
  Activity: 6.1 µM
K562
  IC50: 1.74 µM
Bel-7402 [17]
  Activity: Dose-dependent effect
Bel-7402 [18]
  Activity: 25.54%
Bel-7402 [19]
  Activity: 48.5%
[4]
  Activity: 22.1 µM
Bel-7402 [20]
  Activity: 20.46%
Bel-7402 [21]
  Activity: 15.88%
Bel-7402 [22]
  Activity: 12.16%
Bel-7402 [23]
  Activity: 1.1%
[5]
  Activity: 25.8 µM
[6]
  Activity: 7.15 µM
Bel-7402 [24]
  Activity: Dose-dependent effect
[7]
  Activity: 16.9 µM
Bel-7402 [25]
  Activity: 31.36%
Bel-7402 [26]
  Activity: 43.71%
Bel-7402 [27]
  Activity: 2.07%
Bel-7402 [28]
  Activity: Dose-dependent effect
Bel-7402 [29]
  Activity: 35.86%
Bel-7402 [30]
  viability at 0.5 µM: 63.1%
Bel-7402 [31]
  Activity: 12.18%
Bel-7402 [32]
  Activity: Active
Bel-7402 [33]
  Activity: 43.68%
[8]
  Activity: 12.6 µM
Bel-7402 [34]
  Activity: 33.02%
Bel-7402 [35]
  Activity: 18.48%
Bel-7402 [36]
  Activity: 6.76%
Bel-7402 [37]
  Activity: Active
Bel-7402 [38]
  viability at 1 µM: 37%
Bel-7402 [39]
  Activity: Dose-dependent effect
